# UCH37 DUB inh: blocks the human deubiquitinase UCH37; purified proteasome/UCH37, Ub-AMC cleavage fluorescence; inhibition, % (no concentration beside the values); 0.33% of 330,000 active; Q9Y5K5; AID 588478;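 active = mean inhibition over replicate wells above about 20%, limit read from the data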;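 note: 0% = compound-free wells with enzyme and 100% = wells lacking proteasome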
#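 System: Proteasome-associated human UCH37 deubiquitinase; Input: 0.15 nM proteasome in added enzyme buffer; Also added: Ub-AMC substrate from 1 µM stock; Incubation: 30 min compound-proteasome preincubation then 25 min substrate reaction, room temperature; Detection: fluorescence, ex 355 nm, em 460 nm; Read-out: % inhibition of Ub-AMC cleavage fluorescence; Benchmarks: no-proteasome and no-compound wells.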
# PfGluPho inh: PfG6PD (Plasmodium falciparum) enzyme inhibition; PfGluPho enzyme, NADPH resazurin-diaphorase fluorescence; inhibition, % at 20 µM; 0.78% of 350,000 active;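 active = inhibition reaching at least a set limit at 20 µM in the primary screen, cut at about 59% in these data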;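 note: 0% = DMSO wells with substrate and 100% = DMSO wells lacking glucose-6-phosphate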
# HKDC1 inhibitor: HKDC1 (human) hexokinase inhibition; recombinant HKDC1, G6PDH/diaphorase resazurin coupled fluorescence; 0.16% of 340,000 active; inhibition, % at 20 µM; AID 493160; Q2TB90;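 active = inhibition above about 35% when tested at 20 µM, limit read from the data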;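 note: plate controls were DMSO wells with enzyme for no effect and DMSO wells lacking enzyme for full effect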
#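 Test system: recombinant HKDC1 (HK5) hexokinase enzyme, produced in-house; Amount: enzyme 5 µg/mL final; Buffer or medium: Tris pH 8.0 buffer with MgCl2, Tween-20, BSA, BME; Reagent: glucose and ATP substrates; Doses: 20 µM test compound, 1% DMSO; Incubation: 90 min reaction incubation at room temperature, dark; Detection: resorufin fluorescence at 613 nm.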
# aDG glyco up: increases alpha dystroglycan glycosylation; activation, % at 10 µM; Pro5-aDG cells, alpha-DG glycosylation AlphaScreen (IIH6); 0% Pro5, 100% B10-LARGE cell signal; 0.22% of 360,000 active; AID 624168;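 active = activation of at least 8% versus controls, or a plate z-score of at least 8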;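 note: Pro5 are CHO cells carrying HIG-tagged alpha-DG that lacks glycosylation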
# Beta2AR agonist: activates human beta-2 adrenergic receptor causing internalization. P07550. Am2.2-beta2AR cells, FAP receptor internalization, flow cytometry. response, % (no concentration beside the values). 0.43% of 340,000 active. AID 504454;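 active = response above a set limit, near 3 SD of response in nonfluorescent compounds, cut at about 42% in these data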
# H9c2 protect: modulators protecting cardiomyocytes from myocardial damage. H9c2 cardiomyocytes, H2O2 injury protection, ATPLite, 2 h. protection from H2O2 cell death, % at 20 µM. 0.63% of 360,000 active;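 active = compounds giving at least 50% protection of heart cells from peroxide-induced death in the single-dose screen, raw or plate-pattern-corrected value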;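 note: 0% = DMSO wells with peroxide and 100% = DMSO wells without peroxide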
# The depositor's hits bear a star; i = inactive; · = no result shown. An excerpt weighted towards active compounds, which were near 2.1% of everything screened.
SMILES,UCH37 DUB inh,PfGluPho inh,HKDC1 inhibitor,aDG glyco up,Beta2AR agonist,H9c2 protect
CCCOc1cccc(-c2cc(C(=O)NN=Cc3cccnc3)c3ccccc3n2)c1,1,·,·,·,·,·
CCOC(=O)Cc1cc(=O)n2[nH]c(-c3ccccc3)cc2n1,-16,18,-6,0,3,-6
CC(=NNc1ccc(S(N)(=O)=O)cc1[N+](=O)[O-])c1ccc2c(c1)OCO2,5,·,·,·,·,·
Cc1ccccc1N1CCN(C2=NC(=O)/C(=C/c3cn[nH]c3-c3ccccc3)S2)CC1,-3,-6,-8,0,48*,14
O=c1[nH]c2ccccc2nc1-c1cccs1,-276,-1,5,0,-15,18
COc1cccc(/C=N/Nc2ncnc3scc(-c4ccccc4)c23)c1OC,·,11,4,0,0,60*
C[n+]1cccc(C=NNc2nc(Cl)c(C#N)c(Cl)c2Cl)c1,15,·,·,·,·,·
O=C(NC1=C(Nc2ccc(F)cc2)C(=O)c2ccccc2C1=O)c1ccc(Cl)cc1,21*,44,14,5.4*,1,-18
CCCc1cc2c(cc1NC(=O)c1ccc(Br)cc1)OCO2,0,0,-6,0,-6,56*
COC(=O)c1ccc(COc2ccccc2C=NNS(=O)(=O)c2ccccc2)cc1,1,·,·,·,·,·
CC(=NNC(=O)c1cnccn1)c1ccc([N+](=O)[O-])cc1,9,·,·,·,·,·
CN(CC(=O)Nc1cccc(F)c1)C(=O)CCCc1nc2ccccc2c(=O)[nH]1,4,10,-3,0,-5,60*
CC1=C(C)/C(=N\OS(=O)(=O)c2ccccc2)C=CC1=O,·,112*,19,-1,41,-19
Clc1ccccc1-c1nn2c(COc3ccccc3)nnc2s1,3,-14,3,0,5,-2
CCN(CC)CCn1c2c(c(SCC(=O)Nc3cccc(C(C)=O)c3)nc1=O)CCCC2,6,-10,1,0,7,75*
CC(=NNS(=O)(=O)c1ccc(Cl)cc1)c1cccc(NC(=O)c2ccncc2)c1,4,·,·,·,·,·
O=C(O)CSc1nc2ccccc2o1,1,-14,6,0,3,8
COc1ccc2c(Cl)c(-c3nnc(SCC(N)=O)n3C)sc2c1,3,-5,2,1,-5,1
CC(=O)c1cccc(-c2cnc3c(NC=O)cc(-c4ccccc4F)cn23)c1,·,·,·,0,·,59*
Cc1cc(Cl)n2c(nc3ccccc32)c1C#N,-37,4,32,-1,99*,-27
CN(CC(=O)Nc1cccc(F)c1)C(=O)c1cccc(-n2cccc2)c1,1,11,9,0,-7,-5
CCN(CC)c1ccc(C=NNC(=O)c2cccc(S(=O)(=O)Nc3ccccc3OC)c2)cc1,-49,·,·,·,·,·
COc1ccc(-c2cc3nc(-c4ccccc4)cc(N4CCN(C(C)=O)CC4)n3n2)cc1,·,17,·,0,·,80*
COc1cc(C(=S)N2CCN(c3ccccc3Cl)CC2)cc(O)c1O,8,26,0,0,4,85*
O=C(Nc1ccc(-c2noc(-c3cccs3)n2)cc1)c1cccnc1,-28,11,-1,0,-1,64*
SMILES,UCH37 DUB inh,PfGluPho inh,HKDC1 inhibitor,aDG glyco up,Beta2AR agonist,H9c2 protect
Fc1ccc(-n2cc(-c3ccccc3)c3c(=S)nc[nH]c32)cc1,·,5,7,0,7,85*
C/C(=N\NC(=O)C(C)Oc1ccc([N+](=O)[O-])cc1)c1ccccn1 (stereo not given),·,-21,-10,0,12,50*
Cc1ccc2cc(C=NNC(=O)c3ccccc3[N+](=O)[O-])c(Cl)nc2c1,4,·,·,·,·,·
Cc1ccc(CN(C(=O)CNC(=O)c2cccs2)C(C(=O)NCC2CCCO2)c2ccccc2)cc1 (stereo not given),0,-2,10,0,-10,91*
Cc1nnsc1C(=O)NN=Cc1cccc(C(F)(F)F)c1,5,·,·,·,·,·
O=C(Cn1cncn1)NN=Cc1ccccc1O,-29,·,·,·,·,·
COc1cccc(C=NNC(=O)CC(=O)NCCc2ccccc2)c1OC,-9,·,·,·,·,·
CC(=NNC(=O)c1cc(C)oc1C)c1ccc2ccccc2c1,-2,·,·,·,·,·
O=c1cc(-c2ccccc2)cc(-c2ccccc2)n1O,1,-37,-8,0,4,63*
O=C(NN=Cc1ccc(Cl)cc1Cl)c1ccc2nc[nH]c2c1,4,·,·,·,·,·
Fc1cccc(-n2cc(-c3ccccc3)c3c(=S)nc[nH]c32)c1,·,-13,7,1,2,64*
N#Cc1cc(-c2ccccc2)nc(NN)n1,8,-16,-1,0,0,17
C=CCN1CCc2c(cc(O)c(O)c2Cl)C(c2ccccc2)C1 (stereo not given),2,2,3,0,-5,76*
CC(C)(C)NC(=O)COC(=O)c1c2c(nc3ccccc13)CCC2,-10,0,-3,0,10,50*
Cc1c(C(=O)N/N=C/c2ccc(O)c(Br)c2)sc(N)c1C#N,·,28,6,0,-1,70*
CC(C)(C)OC(=O)N1CCN(C(=O)c2ncn(Cc3ccccc3)c2C(=O)N2CCN(C(=O)OC(C)(C)C)CC2)CC1,29*,1,0,0,-2,3
OC(c1ccccc1)(c1ccccc1)C1CCN(CCCOc2cccc(OC(F)(F)F)c2)CC1,·,·,·,0,·,·
CCOc1cc(C=O)c(Br)cc1OC1CCCC1,0,1,-4,0,44*,-4
CCOc1c(Cl)cc(C=NNC(N)=S)cc1OC,7,·,·,·,·,·
Cn1c(=O)[nH]c(=O)c2c1nc(Br)n2CC(O)COc1ccc(Cl)cc1 (stereo not given),1,-16,1,0,2,92*
Cc1cc(S(=O)(=O)N2CCCC2)ccc1OCC(=O)NC1CCCC1,1,-20,1,0,-1,5
CC(=NNC(=O)c1ccc2c(c1)OCO2)c1ccc(NC(=O)CCCC(=O)O)cc1,4,·,·,·,·,·
CC(=NNC(=O)c1cc(C)nc2ccccc12)c1ccco1,8,·,·,·,·,·

# Bioassay records: PubChem BioAssay, several laboratories
